In paper PMC3517065 (ChemMedChem, 2012):

Assays:
[1] = MTT-based cell viability assay; conditions: human, HeLa cells
How it was run: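 HeLa cells harvested in log phase, seeded at 1×10^3 per well in DMEM with 10% FBS, kept at 37 °C with 5% CO2. Test compound added 24 h after seeding from 10× stocks in DMEM; controls were DMEM alone and medium with DMSO (final 1%). At 72 h, MTT (2 mg mL−1 in PBS) added for 4 h; formazan dissolved in DMSO, A550 read. Value is the concentration reducing absorbance to 50% of control.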

[2] = system: HIV-1 in permissive cells (MT-4); conditions: which do not express A3G; cited from earlier work

SMILES	CC50 at 72 h [1] [µM]	inhibition of HIV-1 replication in permissive cells [2]
COc1ccccc1NC(=O)c1ccccc1Sc1ccccc1 [4a, N-(2-Methoxyphenyl)-2-(phenylthio)benzamide]	> 100	
COc1ccccc1NC(=O)c1ccccc1Sc1ccc([N+](=O)[O-])cc1 [5a (RN18), N-(2-Methoxyphenyl)-2-((4-nitrophenyl)thio)benzamide]	> 100	not in permissive cells
COc1ccccc1C(=O)Nc1ccccc1Sc1ccc([N+](=O)[O-])cc1 [5c, N-(2-(4-Nitrophenylthio)phenyl)-2-methoxybenzamide]	> 100	
COc1ccccc1NS(=O)(=O)c1ccccc1Sc1ccc([N+](=O)[O-])cc1 [5d, N-(2-Methoxyphenyl)-2-((4-nitrophenyl)thio)benzenesulfonamide]	> 100	
COc1ccccc1S(=O)(=O)Nc1ccccc1Sc1ccc([N+](=O)[O-])cc1 [5e, 2-Methoxy-N-(2-(4-nitrophenylthio)phenyl)benzenesulfonamide]	> 100	
COc1ccccc1CC(=O)Nc1ccccc1Sc1ccc([N+](=O)[O-])cc1 [5f, 2-(2-Methoxyphenyl)-N-(2-((4-nitrophenyl)thio)phenyl)acetamide]	> 100	
O=C(Cc1ccccc1F)Nc1ccccc1Sc1ccc([N+](=O)[O-])cc1 [5g, 2-(2-Fluorophenyl)-N-(2-((4-nitrophenyl)thio)phenyl)acetamide]	> 100	
COc1ccccc1NC(=O)c1ccccc1Sc1ccc(N)cc1 [6a, 2-((4-Aminophenyl)thio)-N-(2-methoxyphenyl)benzamide]	> 100	
COc1ccccc1C(=O)Nc1ccccc1Sc1ccc(N)cc1 [6c, N-(2-(4-Aminophenylthio)phenyl)-2-methoxybenzamide]	60	
COc1ccccc1NS(=O)(=O)c1ccccc1Sc1ccc(N)cc1 [6d, 2-((4-Aminophenyl)thio)-N-(2-methoxyphenyl)benzenesulfonamide]	> 100	
COc1ccccc1S(=O)(=O)Nc1ccccc1Sc1ccc(N)cc1 [6e, N-(2-(4-aminophenylthio)phenyl)-2-methoxybenzenesulfonamide]	65	
O=C(Nc1ccccc1CO)c1ccccc1Sc1ccc([N+](=O)[O-])cc1 [15e, N-(2-(Hydroxymethyl)phenyl)-2-((4-nitrophenyl)thio)benzamide]	> 100	
O=C(Nc1cccc(CO)c1)c1ccccc1Sc1ccc([N+](=O)[O-])cc1 [15f, N-(3-(Hydroxymethyl)phenyl)-2-((4-nitrophenyl)thio)benzamide]	> 100	
CC(C)(C)OC(=O)N1CCN(C(=O)c2ccccc2Sc2ccc([N+](=O)[O-])cc2)CC1 [15h, tert-Butyl 4-(2-((4-nitrophenyl)thio)benzoyl)piperazine-1-carboxylate]	70	
COc1ccccc1NC(=O)c1ccccc1Sc1ccc([N+](=O)[O-])cc1Cl [16a, 2-(2-Chloro-4-nitrophenylthio)-N-(2-methoxyphenyl)benzamide]	50	
O=C(Nc1ccc2c(c1)OCO2)c1ccccc1Sc1ccc([N+](=O)[O-])cc1Cl [16d, N-(Benzo[d][1,3]dioxol-5-yl)-2-((2-chloro-4-nitrophenyl)thio)benzamide]	> 100	
COc1ccccc1NC(=O)c1ccccc1Oc1ccc([N+](=O)[O-])cc1 [18a, N-(2-Methoxyphenyl)-2-(4-nitrophenoxy)benzamide]	15	
O=C(Nc1ccccc1CO)c1ccccc1Oc1ccc([N+](=O)[O-])cc1 [18e, N-(2-(hydroxymethyl)phenyl)-2-(4-nitrophenoxy)benzamide]	25	
COc1ccccc1NC(=O)c1ccccc1Oc1ccc(N)cc1 [19a, 2-(4-Aminophenoxy)-N-(2-methoxyphenyl)benzamide]	> 100	
COc1ccccc1NC(=O)c1ccccc1Oc1ccc2c(c1)OCO2 [23h, 2-(Benzo[d][1,3]dioxol-5-yloxy)-N-(2-methoxyphenyl)benzamide]	> 100	
COc1ccccc1C(=O)Nc1ccccc1Oc1ccc([N+](=O)[O-])cc1 [29k, 2-Methoxy-N-(2-(4-nitrophenoxy)phenyl)benzamide]	> 100	
COc1ccccc1C(=O)Nc1ccccc1Oc1ccc(N(C)C)cc1 [30k, N-(2-(4-(Dimethylamino)phenoxy)phenyl)-2-methoxybenzamide]	> 100	
COc1ccc(Oc2ccccc2NC(=O)c2ccccc2OC)cc1 [31k, 2-Methoxy-N-(2-(4-methoxyphenoxy)phenyl)benzamide]	> 100	
COc1ccccc1C(=O)Nc1ccccc1Oc1ccc(OC(C)=O)cc1 [32k, 4-(2-(2-Methoxybenzamido)phenoxy)phenyl acetate]	> 100	
COC(=O)c1ccc(Oc2ccccc2NC(=O)c2ccccc2OC)cc1 [33k, Methyl 4-(2-(2-methoxybenzamido)phenoxy)benzoate]	> 100	
COc1ccccc1NC(=O)c1ccccc1OCc1ccc([N+](=O)[O-])cc1 [40j, N-(2-Methoxyphenyl)-2-((4-nitrobenzyl)oxy)benzamide]	> 100	
COc1ccccc1C(=O)Nc1ccccc1OCc1ccc([N+](=O)[O-])cc1 [40k, N-(2-(4-Nitrobenzyloxy)phenyl)-2-methoxybenzamide]	> 100	
COc1ccccc1NC(=O)c1ccccc1OCc1cccc([N+](=O)[O-])c1 [41j, N-(2-Methoxyphenyl)-2-((3-nitrobenzyl)oxy)benzamide]	> 100	
COc1ccc(COc2ccccc2C(=O)Nc2ccccc2OC)cc1 [43j, 2-(4-methoxybenzyloxy)-N-(2-methoxyphenyl)benzamide]	> 100	
COC(=O)c1ccc(COc2ccccc2NC(=O)c2ccccc2OC)cc1 [45k, Methyl 4-((2-(2-methoxybenzamido)phenoxy)methyl)benzoate]	> 100	
